Bioassay records from PubChem BioAssay.
UCH37 inh – inhibitors of human deubiquitinating enzyme UCH37; purified proteasome/UCH37, Ub-AMC cleavage fluorescence; inhibition, % (no concentration beside the values); actives 0.33% (n = 330,000); AID 588478;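 active means mean inhibition over replicate wells above about 20%, limit read from the data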
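System: Proteasome-associated human UCH37 deubiquitinase; Input: 0.15 nM proteasome in added enzyme buffer; Also added: Ub-AMC substrate from 1 µM stock; Incubation: 30 min compound-proteasome preincubation then 25 min substrate reaction, room temperature; Detection: fluorescence, ex 355 nm, em 460 nm; Read-out: % inhibition of Ub-AMC cleavage fluorescence; Benchmarks: no-proteasome and no-compound wells.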
SENP1 FRET inh – inhibitors of human SENP1 SUMO protease catalytic domain; Q9P0U3; recombinant SENP1 catalytic domain, CyPet-SUMO1-YPet FRET cleavage; inhibition, % at 10 µM; actives 0.21% (n = 360,000); AID 624204;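 active means inhibition at least 30% at 10 µM, raw YFP signal under a set limit, fluorescence ratio 0.5 to 1.5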
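Assay system: hSENP1 catalytic domain, recombinant. Amount: SENP1 enzyme, 20 pM final. Schedule: 50 min reaction, RT, dark. Technique: FRET, CFP and YFP emission. Control set: no-enzyme wells low, DMSO-plus-enzyme wells high control.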
SENP7 inh – SENP7 protease inhibition. AID 434973. Q9BQF6. actives 1.5% (n = 330,000). inhibition, % at 5 µM. recombinant SENP7, Z-RLRGG-aminoluciferin luminescence, 40 min;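 active means inhibition above about 50% at the single test dose, limit read from the data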
Target sequence (Q9BQF6 706-1050 limits assumed): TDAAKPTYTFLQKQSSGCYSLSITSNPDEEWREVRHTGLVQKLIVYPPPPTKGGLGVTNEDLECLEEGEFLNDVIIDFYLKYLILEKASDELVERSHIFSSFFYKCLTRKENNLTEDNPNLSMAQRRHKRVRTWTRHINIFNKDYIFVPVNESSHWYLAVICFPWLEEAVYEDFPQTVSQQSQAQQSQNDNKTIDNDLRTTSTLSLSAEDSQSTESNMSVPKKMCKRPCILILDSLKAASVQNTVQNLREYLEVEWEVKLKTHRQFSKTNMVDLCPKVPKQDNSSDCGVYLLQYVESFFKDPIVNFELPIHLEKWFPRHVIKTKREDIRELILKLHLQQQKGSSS
SENP8 block-1 – inhibitors of human SENP8 protease | actives 0.64% (n = 360,000) | AID 602440 | Q96LD8 | inhibition, % at 20 µM | recombinant SENP8, Nedd8 substrate fluorescence; in the data active means inhibition mostly above about 40%, no sharp cut-off; inactive means mostly below about 27%
Target sequence (Q96LD8 whole entry, looked up): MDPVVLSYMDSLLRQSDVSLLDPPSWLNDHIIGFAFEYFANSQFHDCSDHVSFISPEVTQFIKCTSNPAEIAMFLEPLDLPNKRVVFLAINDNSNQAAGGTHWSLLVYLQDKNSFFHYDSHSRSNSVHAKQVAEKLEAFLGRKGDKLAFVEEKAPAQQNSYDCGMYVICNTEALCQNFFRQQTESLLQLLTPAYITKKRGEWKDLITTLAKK
SENP6 inh – SENP6 protease inhibition; Q9GZR1; inhibition, % at 10 µM; actives 1.8% (n = 330,000); Recombinant SENP6 catalytic domain, aminoluciferin luminescence;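 active means inhibition above about 50% at the single tested dose, limit read from the data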
SENP8 block-2 – inhibitors of human SENP8 protease. Q96LD8. purified SENP8, Z-RLRGG-aminoluciferin cleavage, luminescence. inhibition, % at 10 µM. actives 1.2% (n = 330,000). AID 2540; in the data active means inhibition above about 50%
UCH37 confirm – confirmation of human UCH37 deubiquitinating enzyme inhibitors | shares compounds with UCH37 inh | Proteasome-bound UCH37, Ub-AMC cleavage fluorescence | inhibition, % at 20 µM | actives 27% (n = 480);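 active means average inhibition over replicates above about 50%, so the earlier screening hit is confirmed, limit read from the data; inactive means the rest, counted as false positives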;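 further: based on cleavage rate fitted by regression over a 30 min kinetic read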
Hits are given with their value; n = inactive; x = no result shown. This is a sample that favours compounds with a hit; in the whole collection about 2.6% have one here.

SMILES | UCH37 inh | SENP1 FRET inh | SENP7 inh | SENP8 block-1 | SENP6 inh | SENP8 block-2 | UCH37 confirm
Cc1[nH]n(-c2ccccc2)c(=O)c1C(C[N+](=O)[O-])c1ccc(Br)cc1 (stereo not drawn) | 29 | n | n | 88 | n | n | n
CC(=O)Nc1ccc(SCC(=O)c2cc(C)n(C)c2C)cc1 | 43 | n | n | n | n | n | n
O=C(NCc1ccccc1)c1ccc(N2CCC3(CC2)CC(c2ccccc2)=NO3)c([N+](=O)[O-])c1 | 47 | n | n | n | n | n | n
Cn1c(=O)cc(Nc2ccccc2)[nH]c1=O | n | n | n | n | n | n | x
Nc1ccc2c(c1)C(=O)C(=O)c1ccccc1-2 | 99 | n | 98 | 142 | 89 | 97 | 101
CC(=O)Nc1ccc(C=NNc2ccc(C(=O)c3c(C)cc4ccccn34)cc2[N+](=O)[O-])cc1 | n | x | x | x | x | x | x
CC(C)CN(CC(C)C)S(=O)(=O)N1CCC(C(=O)N2CCc3ccccc3C2)CC1 | n | n | n | n | n | n | x
CCNC(=S)NN=Cc1ccc(OCc2ccc(C(=O)OC)cc2)cc1 | n | x | x | x | x | x | x
COC(=O)c1ccc(-c2ccc(C(c3c(C)[nH][nH]c3=O)c3c(C)[nH][nH]c3=O)o2)cc1 | 45 | n | n | n | n | n | 67
Cc1ccc(C(=O)NCC(=O)Nc2ccc3c(c2)CCC3)cc1 | n | n | n | n | n | n | x
Cn1cccc1CC(=O)NN=C/C(Cl)=C/c1ccccc1 | n | x | x | x | x | x | x
O=C(NN=Cc1ccc(F)cc1)c1cc(-c2ccco2)nc2ccccc12 | n | x | x | x | x | x | x
Cc1ccc(C(C(=O)NC2CCCC2)N(Cc2ccc3c(c2)OCO3)C(=O)Cc2cccs2)cc1 (stereo not drawn) | 36 | n | n | n | n | n | n
O=C(Nc1nc2ccccc2[nH]1)c1cccc([N+](=O)[O-])c1 | x | n | n | n | n | n | x
Cc1cc(/C(N)=N/OC(=O)c2cccc(Cl)c2)no1 | n | n | n | n | n | n | x
Cc1cc(=O)[nH]c(NN=Cc2c(F)c(F)c(F)c(F)c2F)n1 | n | x | x | x | x | x | x
O=C(Cc1ccccc1)NN=Cc1cccc([N+](=O)[O-])c1 | n | x | x | x | x | x | x
CCCOc1ccc(/C(O)=C2/C(=O)C(=O)N(CCN(C)C)C2c2ccc(O)c(OC)c2)cc1 (stereo not drawn) | 22 | n | x | n | x | x | n
O=C1/C(=C\c2ccco2)SC(=S)N1c1ccc(O)cc1 | n | n | n | n | n | n | x
CCOC(=O)COc1cc(-n2c(=S)[nH]c3ccccc3c2=O)c(Cl)cc1Cl | n | n | n | n | n | n | x
O=C1c2ccccc2C(=O)c2[nH]c(=O)[nH]c21 | 41 | n | n | 55 | 65 | n | n
Cn1c(/C(C#N)=C(\O)c2cccc(F)c2)nc2ccccc21 | n | n | n | n | n | n | x
C=CCOc1ccc(C=NNc2ccc(S(=O)(=O)Nc3ccccc3C(=O)O)cc2[N+](=O)[O-])cc1OC | 86 | n | n | n | n | n | 83
Cn1cccc1/C=C1\CC(C(C)(C)C)C/C(=C\c2cccn2C)C1=O (stereo not drawn) | n | n | n | n | n | n | x
CC(=NNC(=S)NC1CCCCC1)c1c(F)cccc1F | n | x | x | x | x | x | x
SMILES | UCH37 inh | SENP1 FRET inh | SENP7 inh | SENP8 block-1 | SENP6 inh | SENP8 block-2 | UCH37 confirm
CC(C)NC(=O)/C(C#N)=C\c1ccc(N(C)C)o1 | 37 | n | n | n | n | n | n
O=C1C2C3CCCC3=C3CCCC3C2C(=O)N1c1ccc(Cl)cc1 (stereo not drawn) | 63 | n | n | n | n | n | 75
CCC(=O)N(C1=C(NC(C)C)C(=O)c2ccccc2C1=O)C(C)C | 46 | n | n | n | n | n | n
O=C(O)c1cccc(NC2=C(n3nnc4ccccc43)C(=O)c3ccccc3C2=O)c1 | 52 | n | n | 69 | n | n | 55
CC(=O)N(N=C1Sc2ccccc2C1=O)c1ccc(C)cc1C | 35 | x | x | x | x | x | n
CS(=O)(=O)c1ccc(S(=O)CC(=O)OCc2ccccc2)c([N+](=O)[O-])c1 (stereo not drawn) | 44 | n | x | n | x | x | n
O=c1cc(-c2ccco2)nc(-c2cccs2)o1 | 43 | n | n | n | n | n | n
CC(=O)N(C1=C(N)C(=O)c2ccccc2C1=O)C(C)C | 26 | n | n | n | n | n | n
O=C(C(=NO)c1ccccc1)c1ccccc1 | n | x | x | x | x | x | x
COc1ccccc1N(N=C1Sc2ccccc2C1=O)C(C)=O | 71 | x | x | x | x | x | n
NC(=O)C1CC(=O)N(c2ccc(OCc3ccc(Cl)cc3)cc2)C1 (stereo not drawn) | n | n | n | n | n | n | x
COc1cc(C(=O)NN=C(C)Cn2nc([N+](=O)[O-])cc2C)ccc1O | n | x | x | x | x | x | x
COc1cc(NC(=S)NC2CC(C)(C)NC(C)(C)C2)c(OC)cc1Cl | 39 | n | n | n | n | n | n
COc1ccc(C2/C(=C(\O)c3ccc(OC)c(Cl)c3)C(=O)C(=O)N2CCN(C)C)cc1 (stereo not drawn) | 34 | n | n | n | n | n | n
FC(F)(F)c1ccc(CSc2ccccn2)cc1 | n | n | n | n | n | n | x
O=C1C(Nc2ccc(O)cc2)=CC(=NS(=O)(=O)c2cccs2)c2ccccc21 | 75 | x | x | x | x | x | n
Cc1cc(Cl)ccc1OCC(=O)NN=C1CCCc2ccccc21 | n | x | x | x | x | x | x
O=C(ON=C1C(=O)N(c2ccccc2)c2ccccc21)C1CC1 | n | x | x | x | x | x | x
Cc1c(N=Cc2ccncc2)c(=O)n(-c2ccccc2)n1C | n | n | n | n | n | n | x
COC(=O)COc1ccc(C(c2c(C)[nH][nH]c2=O)c2c(C)[nH][nH]c2=O)cc1 | n | n | n | n | n | n | x
CC(=NNS(=O)(=O)c1cccc([N+](=O)[O-])c1)c1cc2ccccc2o1 | n | x | x | x | x | x | x
O=C(OCc1ccc(Cl)c(Cl)c1)c1cccnc1Cl | n | n | n | n | n | n | x
CON=Cc1cccn1-c1nccc(N(C)C)c1C#N | n | x | x | x | x | x | x
CC(=O)c1ccc(NC(=O)c2ccc(N3CCCC3=O)cc2)cc1 | n | n | n | n | n | n | x
O=C(COc1ccc(-c2nnco2)cc1)Nc1ccc(F)c(Cl)c1 | n | n | n | n | n | n | x
CC1CCCCC1=NNC(=S)Nc1ccccc1 (stereo not drawn) | n | x | x | x | x | x | x
CCNC(=S)N/N=C1\CCCCc2ccccc21 | x | n | n | n | n | n | x
C=C(C)C1CCC(C)=C1CC(C)(C)C=Nn1cnnc1 (stereo not drawn) | 42 | x | x | x | x | x | 58
Cc1ccc(C(=O)Nc2cccc([N+](=O)[O-])c2)cc1S(=O)(=O)Nc1cccc(C(=O)O)c1 | n | n | n | n | n | n | x
O=C(O)c1ccccc1NS(=O)(=O)c1ccc(NN=Cc2cccc(O)c2O)c([N+](=O)[O-])c1 | 32 | x | x | x | x | x | n
